Bridge positions count the residues as written; N and C are the ends. Ends that are not written are not given here.
Legend:
[1] = tested on: mucus-producing differentiated CF pHBECs cultured at ALI; test: Validation of phage clone uptake by standard double-layer plaque assay; assay type: cell-based, human; conditions: Cout/Cin, 1 h, 37°C, n = 3
Summary of the method: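 Clones were sequence-verified from BL21 E. coli plaques and amplified in liquid BL21 culture. Each clone (3.3 × 10^7 PFU in 100 µL DPBS) was applied apically to ALI-differentiated CF pHBECs for 1 h at 37°C. Cells were washed with elution buffer and DPBS, lysed with M-PER, and spun at 14,000 × g. Internalized phage in the supernatant were titered by double-layer plaque assay as Cout/Cin. Controls were peptide-less WT phage, naive library, and CPS phage.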

[2] = tested on: differentiated CF pHBECs cultured at ALI; assay type: cell-based, human; conditions: average of three replicates, first to last round; 1,000 vg/cell
Summary of the method: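 Pooled T7 CX7C phage libraries were diluted in DPBS (no Ca2+/Mg2+) to 3.3 × 10^5 PFU/µL, giving 1,000 vg/cell, and applied to ALI-differentiated CF pHBECs pooled from seven donors (3.3 × 10^4 cells/insert). Incubation was 16 h at 37°C in round 1 and 1 h in round 5. Lysate was spun at 14,000 × g for 10 min and the supernatant titered by double-layer plaque assay. Output was pooled as input for the next round. Cout/Cin change was taken from three replicates, unpaired t test.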

[3] = 3.3 × 10^7 PFU apical, p < 0.005

Row | Sequence | uptake compared to insertless wild-type (WT) control and CPS control [1] | improvement in uptake compared to naive library ([1]; 3.3 × 10^7 PFU apical, p < 0.0005) | improvement in uptake compared to WT [1, 3] | improvement in uptake compared to clone CPS [1, 3] | increase in Cout/Cin after five rounds of selection [2]
1 | CTSTRKKQC (disulfide 1-9 (inferred)) [Clone C] | significantly improved uptake | ~454 fold | 56 fold | 50 fold | 
2 | CXXXXXXXC (disulfide) [CX7C T7 library] |  |  |  |  | 380 fold

Reference: article PMC11617931 (Molecular Therapy. Nucleic Acids, 2024)
